HSF-1 act: increases HSF-1 driven luciferase reporter signal | actives 1.7% (n = 300,000) | activation, % at 9 µM | NIH3T3-HGL HSF-1 luciferase reporter, MG132, 8 h; 100% = twice DMSO control signal | AID 504408;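 active = mean replicate activation of at least 50% with a set share of replicates each reaching 50%; inconclusive = only one of those two conditions met; inactive = mean below 50% and too few replicates reaching it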;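 note: 0% = median of the neutral control wells and 100% = twice that signal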
Lipid droplet: hepatic lipid droplet formation modulation | inhibition, % at 6.5 µM | AML12 mouse hepatocytes, oleate lipid droplets, BODIPY imaging | actives 0.4% (n = 240,000) | AID 1656;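 active = lipid droplet intensity inhibited by at least 50%, with more than 500 cells counted; inconclusive = wells with under 300 cells, treated as cytotoxic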
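Assay system: AML12 hepatocytes (mouse); Probe or stimulus: oleic acid at 100 µM to induce lipid droplet formation; Dosing: compound at 6.5 µM only; Schedule: compound with oleate, overnight; Detection: fluorescence imaging, 20x objective, two fields per well; Measure: % inhibition of lipid droplet signal.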
CHT allo act: allosterically activates the human high affinity choline transporter | CHT-expressing cells, membrane potential dye, choline EC20; hits give high values; LV-AA mutant CHT in HEK293 cells | B-score at 10 µM | actives 0.49% (n = 310,000);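 active = initial fluorescence not abnormally high and integrated response B-score, plate-corrected, over 3 SD above library mean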
Target sequence (Q9GZV3 whole entry, looked up): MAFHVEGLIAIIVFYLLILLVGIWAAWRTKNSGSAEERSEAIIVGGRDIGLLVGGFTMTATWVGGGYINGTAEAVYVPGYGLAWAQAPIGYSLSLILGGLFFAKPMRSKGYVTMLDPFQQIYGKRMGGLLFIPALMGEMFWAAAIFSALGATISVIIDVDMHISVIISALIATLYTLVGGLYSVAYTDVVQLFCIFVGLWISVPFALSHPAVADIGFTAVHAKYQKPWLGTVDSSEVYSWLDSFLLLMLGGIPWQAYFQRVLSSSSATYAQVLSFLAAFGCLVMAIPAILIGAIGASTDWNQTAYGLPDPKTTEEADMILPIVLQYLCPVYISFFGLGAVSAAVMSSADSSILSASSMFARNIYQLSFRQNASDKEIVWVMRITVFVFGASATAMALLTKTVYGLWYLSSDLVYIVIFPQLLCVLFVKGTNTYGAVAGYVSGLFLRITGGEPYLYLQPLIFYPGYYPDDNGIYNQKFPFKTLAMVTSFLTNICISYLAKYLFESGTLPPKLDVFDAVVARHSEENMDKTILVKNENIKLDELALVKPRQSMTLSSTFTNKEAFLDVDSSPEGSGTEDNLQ
CHT inh: human CHT choline transport inhibition; Q9GZV3; CHT-expressing cells, membrane potential dye, choline response; hits give low values; actives 0.86% (n = 310,000); B-score at 10 µM; AID 488975;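 active = B-score over 3 SD under the library average, and starting fluorescence ratio not unusually high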;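 note: choline stimulus applied at its EC90 after an EC20 pre-addition; B-score computed on integrated fluorescence ratio after choline addition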
PHOSPHO1 block: inhibitors of human PHOSPHO1 phosphatase. Q8TCT1. recombinant PHOSPHO1, absorbance phosphatase assay. inhibition, % at 13.3 µM. actives 1.1% (n = 290,000). AID 1565; in the data active = inhibition above about 60%
HSF1 inh: HSF1 inhibition. NIH3T3-HGL HSE-luciferase, MG132-induced, luminescence 8 h; hits give low values. actives 0.77% (n = 300,000). activity change, negative = inhibition, % at 7.5 µM (by protocol);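 active = more than half of replicate wells show activity change below -50%, luminescence cut by over half; inconclusive = some wells, but at most half, below -50%; inactive = no replicate well below -50%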;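 note: luciferase reports HSF-1 transcriptional activity via heat shock element; 0% = median of DMSO wells and -100% = zero luminescence signal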
An asterisk follows results filed as active; i = inactive; ? = inconclusive; . = no result given. Most compounds without a hit are left out; they make up all but 4.9% or so of the library.

SMILES	HSF-1 act	Lipid droplet	CHT allo act	CHT inh	PHOSPHO1 block	HSF1 inh
COc1ccc(CNC(=O)C(c2ccc(C)o2)N(C(=O)c2csnn2)c2ccc(C(C)C)cc2)cc1 (stereo not given)	71*	24	i	i	1	43
Nc1ccccc1N=Cc1ccc(-c2cccc(Cl)c2)o1	55*	7	i	i	28	26
Cc1ccc(C2=N/C(=C\N3CCCCC3)C(=O)O2)cc1	63*	-6	i	i	15	21
COc1ccc(NC(=O)c2cccs2)c([N+](=O)[O-])c1	23	.	i	i	27	12
COC(=O)c1cc(S(=O)(=O)NCc2ccc3c(c2)OCO3)cn1C	-16	11	i	i	64*	-4
O=C(Nc1ccccc1O)c1csc2c1CCCC2	93*	2	i	i	37	39
CCCc1cc(=O)oc2cc(OCC(=O)N3C[C@H]4C[C@@H](C3)c3cccc(=O)n3C4)c(Cl)cc12	57*	-9	i	i	3	36
COc1ccccc1NC(=O)C1CCN(S(=O)(=O)c2ccc3c(c2)NC(=O)CO3)CC1	-1	-25	i	i	-1	-5
COc1ccc(C(C(=O)NCC2CCCO2)N(C(=O)CNC(=O)c2cccs2)c2ccccc2)cc1OC (stereo not given)	29	16	i	i	-5	0
O=C1CC(c2ccccc2)CC(O)=C1C=Nc1cccc(Cl)c1 (stereo not given)	120*	-8	i	i	-7	79
COc1ccc(OC)c(NC(=O)CSc2nnc(Cc3cccn3C)n2CCc2ccccc2)c1	29	.	i	i	69*	13
COc1cc(C(CCN2CCCC(C)C2)c2c(OC)cc(OC)c3c2OC(=O)CC3c2ccc(N(C)C)cc2)cc(OC)c1OC (stereo not given)	-4	10	i	-5.1*	18	12
CCn1ncc(Cl)c1C(=O)NC(C)c1ccccc1 (stereo not given)	-6	9	i	i	-2	-3
COc1ccccc1NC(=S)N(Cc1ccco1)Cc1cc2cc(C)ccc2[nH]c1=O	99*	5	i	i	-1	58
Cn1cnc([N+](=O)[O-])c1S(=O)(=O)c1cccc(Cl)c1	56*	0	i	i	2	41
O=C(Nc1cccc2c1CCCC2)c1cc([N+](=O)[O-])ccc1Cl	55*	.	i	i	-18	31
COCCSc1ccccc1C(=O)N1CCc2ccccc2C1	.	5	i	i	60*	.
O=C(COC(=O)c1cc([N+](=O)[O-])ccc1N1CCOCC1)NCCc1ccccc1	-5	0	i	i	38	2
Cc1ccc2nc(COc3ccc(Cl)cc3)cc(=O)n2c1	66*	1	i	i	24	45
C#CCOc1c(/C=C\c2nc(O)c([N+](=O)[O-])c(=O)[nH]2)cc(Br)cc1OC	-4	-3	i	i	14	-1
CCc1nnc(SCC(=O)Nc2nnc(C)s2)n1CC1CCCO1 (stereo not given)	-13	8	i	i	.	-5
O=C(CCc1nnc2ccc(N3CCC4(CC3)OCCO4)nn12)NCc1ccc(F)cc1	-77	-4	i	i	18	-72*
Cc1ccc2oc(Nc3nc(C)cc(C)n3)nc2c1	-2	.	i	i	5	2
COc1ccc(OC)c(NC(=O)CSc2ncccn2)c1	4	0	i	i	76*	5
Cc1cc(C)c2cc(C(c3nnnn3C3CCCC3)N3CCOCC3)c(=O)[nH]c2c1 (stereo not given)	9	.	i	i	103*	5
SMILES	HSF-1 act	Lipid droplet	CHT allo act	CHT inh	PHOSPHO1 block	HSF1 inh
C/C(N)=C(/C#N)C(=O)CSc1nnc(Nc2ccccc2C)s1	71*	.	i	i	1	38
Oc1c(Cl)cc(Cl)cc1C=Nc1cc(C(F)(F)F)ccc1N1CCc2ccccc2C1	70*	-2	i	i	-38	37
O=C(CSc1nnc(Nc2ccccc2F)s1)NCc1ccco1	.	.	.	.	87*	.
CC(=O)N1CCN(C(=O)c2ccc(Oc3ccccc3)cc2)CC1	-43	5	i	i	-3	-30
CCOc1ccc2nc(NC(=O)NC3CCCCC3)sc2c1	8	12	i	i	34	18
O=C(/C=C/c1ccc(Cl)cc1Cl)Nc1ccncc1	.	-10	i	i	-7	.
CC[C@@]1(c2ccccc2C)C(=O)N(C(=O)OC)N1C(=O)OC	2	-7	i	i	31	-1
COC(=O)Cc1[nH]n(-c2nc3ccccc3s2)c(=O)c1C(C)=Nc1ccc(Cl)cc1	-71	0	i	i	32	-68*
O=C(Oc1ccccc1)n1c(=S)oc2ccccc21	3	-1	i	i	19	2
C#CCCOC(=O)N1C2=NC(C(=O)OC)=C(C(=O)OC)[C@@H]3N(C)c4ccccc4[C@]23C[C@H]1CO	7	.	i	i	.	0
Nc1n[nH]c2cc(=O)n(-c3cccc(C(F)(F)F)c3)nc12	-2	3	i	i	24	8
CN1CCC(N(C)C(=O)COc2ccccc2-c2ccccc2)CC1	-1	.	i	i	3	-4
CNC(=S)N(Cc1cc2ccc(OC)cc2[nH]c1=O)CC1CCCO1 (stereo not given)	0	-4	i	i	6	-2
CCN(CC)S(=O)(=O)c1cc([N+](=O)[O-])ccc1NNC(=O)Nc1ccccc1OC	71*	8	i	i	0	20
NC(=O)c1sc2nc(N3CCCCC3)c3c(c2c1N)CCCC3	-6	.	i	i	67*	0
CCCc1nc(SCC(=O)Nc2cc(Cl)ccc2OC)c2c(=O)n(C)c(=O)n(C)c2n1	-70	35	.	.	5	-63*
COc1ccc(CN2CCN(c3ncnc4scc(-c5ccc(F)cc5)c34)CC2)cc1	10	-25	i	i	3	4
Cc1ccc(-c2cn3c(=S)[nH]nc3s2)cc1	2	.	i	i	68*	0
Nc1ccccc1Nc1ccc([N+](=O)[O-])cc1[N+](=O)[O-]	60*	-29	i	i	-3	18
Nc1ccc(-c2cc(-c3cccc(N)c3)nc(-c3ccccc3)n2)cc1	23	32	i	i	26	6
S=c1[nH]nc(-c2cc(-c3ccco3)[nH]n2)n1-c1ccccc1Cl	16	.	i	i	86*	2
CCN(C(=O)c1nn(-c2ccc(OC)cc2)c(=O)c2c1c1ccccc1n2C)c1ccc(OC)cc1	3	-20	i	i	-15	2

Screens from PubChem BioAssay.
